# Screening data (PubChem BioAssay)
# This is a sample that favours compounds with a hit; in the whole collection about 3% have one here.
# MEKK2mut PB1 HTS – MEK5 binding signal on mutant MEKK2 PB1, primary screen, biochemical, multiplex bead flow cytometry, Alexa488-MEK5. 290,000 compounds, 0.35% hits. percent response, % at 10 µM. AID 1530, 2009. Alexa488-MEK5 binding to MEKK2 mutant; in the data active = percent response above about 24%, passing the limit was not always enough
# MEKK2 WT-MEK5 – modulators of MEK5 binding to wildtype MEKK2, primary screen, biochemical, multiplex bead flow cytometry, Alexa488-MEK5; Mitogen-activated protein kinase kinase kinase 2 (Homo sapiens), Q9Y2U5; Alexa488-MEK5 binding to MEKK2 WT; actives lie on both sides; binding response (% of control), % at 10 µM; 290,000 compounds, 1.1% hits; in the data active = binding response below about 67% or above about 130%
# Apaf1 inhib – inhibitors of human Apaf-1 apoptosome, primary screen, biochemical, DEVD-Rh110 fluorescence, uHTS. 330,000 compounds, 0.71% hits. reconstituted apoptosome caspase-3 activity. inhibition, % at 20 µM. Apoptotic protease-activating factor 1 (Homo sapiens), O14727; active = inhibition of at least 40% at 20 µM;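 also: plate controls were DMSO wells for no effect and DEVD-CHO caspase inhibitor wells for full effect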
#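 Material: reconstituted apoptosome with Apaf-1, cytochrome c, caspase-9, procaspase-3, dATP. Technique: Rh110 fluorescence intensity. Buffer or medium: pH 7.5 Hepes buffer with CHAPS, BSA, DTT. Times: 30 min plus 50 min, RT.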
# MEKK3 PB1 HTS – modulators of MEKK3-MEK5 PB1 binding, primary screen, biochemical, wildtype MEKK3, multiplex bead flow cytometry, Alexa488-MEK5; bead-based flow cytometry, Alexa488-MEK5 binding to MEKK3; actives lie on both sides; 0 = blocked by unlabeled MEK5, 100 = vehicle; binding response (% of control), % at 10 µM; 290,000 compounds, 1.4% hits; AID 1529, 2009;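 active = binding response more than 3 SD above or below the average of its plate-row segment, actives on both sides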;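 also: Alexa488 bead fluorescence after subtracting the streptavidin-only scavenger bead signal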
# Target sequence (Q99759 whole entry, looked up): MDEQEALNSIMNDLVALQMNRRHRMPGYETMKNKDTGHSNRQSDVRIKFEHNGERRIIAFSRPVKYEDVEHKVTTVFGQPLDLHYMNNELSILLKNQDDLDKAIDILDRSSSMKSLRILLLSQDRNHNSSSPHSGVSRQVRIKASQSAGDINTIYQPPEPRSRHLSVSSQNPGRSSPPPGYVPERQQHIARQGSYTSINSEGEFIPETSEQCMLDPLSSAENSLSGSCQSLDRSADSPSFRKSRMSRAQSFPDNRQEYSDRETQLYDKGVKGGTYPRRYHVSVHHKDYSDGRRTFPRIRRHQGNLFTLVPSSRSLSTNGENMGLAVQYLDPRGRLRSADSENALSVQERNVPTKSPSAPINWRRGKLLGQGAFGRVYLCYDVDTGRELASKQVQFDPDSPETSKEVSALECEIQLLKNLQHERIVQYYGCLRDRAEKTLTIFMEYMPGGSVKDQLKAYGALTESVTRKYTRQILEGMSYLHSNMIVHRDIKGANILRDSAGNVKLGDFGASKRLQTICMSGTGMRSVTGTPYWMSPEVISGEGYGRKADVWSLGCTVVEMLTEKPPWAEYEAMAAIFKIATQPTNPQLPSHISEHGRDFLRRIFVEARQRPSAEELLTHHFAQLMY
# UBC13 inh – UBC13 polyubiquitin chain formation inhibitors, primary screen, biochemical, TR-FRET, uHTS. Ubiquitin-conjugating enzyme E2 N (Homo sapiens), P61088. inhibition, % at 20 µM. 330,000 compounds, 0.47% hits; in the data active = inhibition above about 45%, passing the limit was not always enough
# UCH37 inh – inhibitors of human UCH37 deubiquitinase, primary screen, biochemical, Ub-AMC cleavage, fluorescence. Ubiquitin carboxyl-terminal hydrolase isozyme L5 (Homo sapiens), Q9Y5K5. purified proteasome/UCH37. inhibition, % (no concentration beside the values). 330,000 compounds, 0.33% hits. AID 588478, 2011;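 active = mean inhibition over replicate wells above about 20%, limit read from the data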;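 also: 0% = compound-free wells with enzyme and 100% = wells lacking proteasome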
#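 system = Proteasome-associated human UCH37 deubiquitinase | amount = 0.15 nM proteasome as dispensed | medium = pH 7.4 Tris-HCl (50 mM) with ovalbumin, ATP-MgCl2, DTT | incubation = 30 min preincubation with enzyme, 25 min cleavage at room temperature | detection = AMC fluorescence 355/460 nm | read-out basis = percent inhibition | controls = no-proteasome and no-compound wells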
# Casp3 counter – CASP3 inhibitor validation, counterassay for project on UBE2N polyubiquitination blockers, biochemical, one dose | Recombinant caspase-3, Caspase-Glo 3/7 luminescence, 60 min | inhibition, % at 20 µM | 1,400 compounds, 4% hits | shares compounds with UBC13 inh | AID 488856, 2010;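 active = mean inhibition across replicates above about 26%, limit read from the data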;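 also: plate controls were DMSO with caspase-3 for no effect and DMSO wells lacking enzyme for full effect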
# UBC13 conf – UBC13 polyubiquitination inhibitors, single-point retest, confirmation, biochemical, TR-FRET, single concentration | shares compounds with UBC13 inh | inhibition, % at 10 µM | 1,400 compounds, 68% hits; in the data active = inhibition above about 45%
# * marks the source's active call; other numbers are inactive results; ? = inconclusive; nt = no result given.
SMILES,MEKK2mut PB1 HTS,MEKK2 WT-MEK5,Apaf1 inhib,MEKK3 PB1 HTS,UBC13 inh,UCH37 inh,Casp3 counter,UBC13 conf
O=C(COC(=O)c1ccc(S(=O)(=O)N2CCOCC2)cc1)Nc1ccccc1OC(F)F,nt,nt,-3,nt,11,3,nt,nt
Oc1[nH]c2ccc(Br)cc2c1N=NC(=S)NCC1CCCO1 (stereo not given),-1,93,1,94,79*,nt,3,97*
CC(=O)NC(C)c1cc(Cl)c2cccnc2c1O (stereo not given),nt,nt,-9,nt,0,4,nt,nt
CC(C)CNC(CC(=O)Nc1cccc([N+](=O)[O-])c1)C(=O)O (stereo not given),0,97,-4,93,-13,1,nt,nt
NC(=O)CCn1c(C(=O)c2cc(Cl)c(N)c(Cl)c2)c2ccccc2[n+]1[O-],-2,103,5,102,62*,5,0,65*
CCOC(=O)CCC(NC(=O)CCCCCCCCC(=O)NC(CCC(=O)OCC)C(=O)OCC)C(=O)OCC (stereo not given),1,110,5,107,3,0,nt,nt
Cc1cccc2c1c(N=NC(N)=S)c(O)n2C1OC(CO)C(O)C(O)C1O (stereo not given),8,112,-18,108,67*,13,5,97*
Cc1cc2c(cc1C)C(=O)C(Br)=C(N)C2=O,nt,nt,nt,nt,nt,4,nt,nt
C/C(=N\NC(=O)NC1CCCCC1)c1ccc(Cl)s1,-7,95,nt,91,nt,nt,nt,nt
COc1cc(COCC(O)CN2CCN(CCN3C(=O)c4cccc5cccc(c45)C3=O)CC2)cc(OC)c1OC (stereo not given),-3,95,-6,91,26,-3,nt,nt
C#CCOCCOCCOCCNc1nc(N2CCOCC2)nc(N2CCN(C(=O)CCCCCCCCCCNC(=O)[C@H](CO)n3cc(CCCCCN)nn3)CC2)n1,nt,nt,44*,nt,62*,2,-2,38
Cc1nnc(SCC(=O)Nc2sc3c(c2C#N)CCCC3)[nH]c1=O,12,104,10,104,-17,3,nt,nt
Cc1cc(C)cc(OCC(=O)NNC(=O)c2ccccn2)c1,nt,nt,-24,nt,96*,1,2,85*
CCSc1nc(-c2ccccc2)c2cc(Cl)ccc2n1,-1,96,7,104,49*,-2,-3,?
C#CCOCCOCCOCCNc1nc(N2CCN(C(=O)CCCCCCCCCCNC(=O)[C@@H](CCC(=O)O)n3cc(CCCCCN)nn3)CC2)nc(N2CCN(C(=O)CCCCCCCCCCNC(=O)[C@@H](CCC(=O)O)n3cc(CCCCCN)nn3)CC2)n1,nt,nt,36,nt,45*,4,2,36
CCSc1nnc2c3cc(CC)ccc3n(C)c2n1,7,107,6,105,12,-3,nt,nt
Cc1cccc(C)c1NC1=NC2(CCCCC2)N=C(N)N1,-6,95,13,88,-16,1,nt,nt
CC[n+]1c(/C=C/Nc2ccccc2)sc2ccccc21,1,96,13,101,-20,4,nt,nt
Cc1ccc(OCC(=O)NNC(=S)NC(=O)C2CC2)c(C)c1,1,101,-5,102,85*,nt,2,106*
CCN(C[C@H]1N[C@@](CC)(C(=O)OC)[C@H]2C(=O)N(Cc3ccccc3)C(=O)[C@@H]12)C(=O)Nc1ccc(C)cc1,nt,nt,10,nt,5,4,nt,nt
C/C(=N/NC(=O)c1ccc(C(C)(C)C)cc1)c1ccccn1,nt,nt,9,nt,51*,nt,61*,101*
O=C1c2ccccc2S(=O)(=O)c2cc(C(=O)N3CCN(c4ncccn4)CC3)ccc21,2,102,3,101,8,nt,nt,nt
Cc1cc(Cl)ccc1NNC(=O)c1cccs1,-29,78,-13,77,8,5,nt,nt
COc1ccc(-c2nnc(SCc3nc4ccccc4s3)n2C(C)C)cc1,-3,98,15,96,4,-5,nt,nt
CCc1ccc(O)c(CNCCNCc2cc(CC)ccc2O)c1,nt,nt,30,nt,64*,1,1,32
SMILES,MEKK2mut PB1 HTS,MEKK2 WT-MEK5,Apaf1 inhib,MEKK3 PB1 HTS,UBC13 inh,UCH37 inh,Casp3 counter,UBC13 conf
Cc1ccc(S(=O)(=O)N2CCCCC2)cc1,9,104,-3,108,0,0,nt,nt
CCOC(=O)Nc1ccc2c(CN3CCC(C(=O)OC)CC3)cc(=O)oc2c1,4,101,6,102,3,-62,nt,nt
O=C(NCCCN1CCOCC1)c1ccc2c(=O)n(Cc3cccc(Br)c3)c(=S)[nH]c2c1,13,114,22,102,49*,1,-2,60*
COc1ccc(-c2c(-c3ccc(C#N)cc3)oc(=O)c3cc(OC)c(OC)cc23)cc1,nt,nt,11,nt,45*,-19,0,24
CCC(C)[C@H](N)c1cn([C@@H](Cc2ccc(O)cc2)C(=O)N2CCNCC2)nn1 (stereo not given in full),4,101,5,103,6,1,nt,nt
COCCCNC(=S)NNC(=O)c1ccccn1,-16,73,3,82,89*,4,2,101*
O=C1[C@@H]2C3C=CC(O3)[C@@H]2C(=O)N1c1ccccc1,nt,nt,-6,nt,-12,nt,nt,nt
CC(=O)c1ccc(S(=O)(=O)N(CCCO)Cc2cc3cc4c(cc3[nH]c2=O)OCCO4)cc1,3,104,3,100,-5,4,nt,nt
C#CCOCCOCCOCCNc1nc(N2CCN(C(=O)CCCCCCCCCCNC(=O)[C@@H](CCSC)n3cc(CCO)nn3)CC2)nc(N2CCN(C(=O)CCCCCCCCCCNC(=O)[C@H]([C@@H](C)CC)n3cc(CCCCN=C(N)N)nn3)CC2)n1,nt,nt,64*,nt,125*,nt,-3,124*
O=C(NC(NC(=O)c1c(F)cccc1F)c1ccc([N+](=O)[O-])cc1)c1c(F)cccc1F,5,100,3,101,-3,2,nt,nt
NC(=S)N=Nc1c(O)n(Cc2ccc(Br)cc2)c2ccccc12,-2,94,11,101,46*,nt,-2,38
Cc1ccc(C)c(N2CCN(C(=S)Nc3ccc4nc(N5CCN(C)CC5)cc(C)c4c3)CC2)c1,15,128,7,102,49*,-7,0,73*
